Consider 32 compounds from ChEMBL document CHEMBL1156197, “Design, synthesis and evaluation of novel 2-thiophen-5-yl-3H-quinazolin-4-one analogues as inhibitors of transcription factors NF-kappaB and AP-1 mediated transcriptional activation: Their possible utilization as anti-inflammatory and anti-cancer agents” (Bioorg Med Chem, 2010).

For series [1], the system named is HEK293. Nature of the series: Inhibition of NF-kappaB expressed in HEK293 cells assessed as inhibition of TNF-alpha-stimulated transcriptional activation at 10 uM treated 24 hrs before TNFalpha challenge measured after 20 to 24 hrs by luciferase reporter gene assay. The class given is cell-based. In a few lines:
(§1)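 Compounds in 0.1% DMSO (10 µM–1 nM) were added to replicate wells for 24 h. Cells were then stimulated with TNF-α for 20–24 h and read with Bright-Glo luciferase. Mean RLU was normalized to the maximal control; IC50 came from a six-point dose response.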
(In general: Reporter assays use an easily measured gene product as a stand-in for the process of interest.)

The test system of series [2] is HEK293. In words: Cytotoxicity against TNF-alpha-stimulated HEK293 cells at 10 uM treated 24 hrs before TNFalpha challenge measured after 20 to 24 hrs. The format is cell-based. The settings on record: human, hek293, 10 µM.
Series [3] has as its system Rattus norvegicus. In words: Antiinflammatory activity against carrageenan-induced paw edema in Sprague-Dawley rat assessed as reduction in paw volume at 50 mg/kg, po dosed 1 hr before carrageenan challenge measured after 3 hrs by plethysmometry. The class given is functional. Details: scale not given: the % may be the effect or the level left. In general terms: Carrageenan injected into the paw causes an acute inflammation.

Series [4] in a line: Inhibition of NF-kappaB expressed in HEK293 cells assessed as inhibition of TNF-alpha-stimulated transcriptional activation treated 24 hrs before TNFalpha challenge measured after 20 to 24 hrs by luciferase reporter gene assay. The format is cell-based. The essentials: as §1
Series [5] concerns the target Transcription factor Jun (Homo sapiens) (UniProt P05412). Nature of the series: Inhibition of AP-1 expressed in HEK293 cells assessed as PMA-stimulated transcriptional activation at 10 uM treated 24 hrs before PMA challenge measured after 20 to 24 hrs by luciferase reporter gene assay. The class given is cell-based. The essentials:
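HEK-293 cells stably carrying a minimal-promoter luciferase construct with tandem AP-1 elements (TGACTAA) were plated at 5 × 10⁴ cells/well and held 24 h at 37 °C in 5% CO₂. Compounds in 0.1% DMSO (10 µM–1 nM) were added to replicate wells for 24 h. Cells were then stimulated with PMA for 20–24 h and read with Bright-Glo luminescence. Mean RLU was normalized to the maximal control; IC50 came from a six-point dose response.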

Sequence of Transcription factor Jun (Homo sapiens) (P05412 whole entry): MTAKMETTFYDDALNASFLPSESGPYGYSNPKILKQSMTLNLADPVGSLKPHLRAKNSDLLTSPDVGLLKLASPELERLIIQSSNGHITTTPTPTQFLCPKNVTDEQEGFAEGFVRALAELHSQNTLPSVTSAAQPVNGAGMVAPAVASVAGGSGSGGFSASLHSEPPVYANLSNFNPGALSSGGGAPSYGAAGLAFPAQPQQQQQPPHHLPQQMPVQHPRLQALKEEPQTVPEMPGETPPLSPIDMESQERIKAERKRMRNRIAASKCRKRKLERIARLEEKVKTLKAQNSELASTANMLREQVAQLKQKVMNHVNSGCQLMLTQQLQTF

The inhibition is the share of the control response that was lost under treatment. For orientation: IC50 means the concentration that inhibits the measured activity by half. As for `COc1ccccc1-n1c(-c2cc(-c3ccc(S(C)(=O)=O)cc3)c(N3CCOCC3)s2)nc2ccccc2c1=O`, the results for the inhibition in series [1] and in series [5] were 55% and 33%, respectively. Also, the Activity entry in series [2] is “Non-toxic”; in series [3], 63%. In addition, the half-inhibitory concentration (IC50) in series [4] stood at 9.2 µM.

In the case of `COc1ccccc1-n1c(-c2cc(-c3ccncc3)c(N3CCOCC3)s2)nc2ccccc2c1=O`, the figures for the inhibition in series [1] and in series [5] were 55% and 33%, respectively. The Activity result in series [2] is “Non-toxic”; in series [3], 42%. The half-maximal inhibitory concentration (IC50) in series [4] came to 12.2 µM.

For the compound `Cc1cccc(-n2c(-c3cc(-c4ccncc4)c(N4CCOCC4)s3)nc3ccccc3c2=O)c1`, the inhibition in series [1] was 42%; in series [5], 35%. In addition, the Activity result in series [2] is given as “Non-toxic”.

Take `Cc1ccccc1-n1c(-c2cc(-c3ccccc3)c(N3CCOCC3)s2)nc2ccccc2c1=O`: the inhibition in series [1] is 23%; in series [5] it was 27%. In addition, in series [2], the Activity entry is listed as “Non-toxic”.

With `CSc1ccc(-c2cc(-c3nc4ccccc4c(=O)n3-c3ccccc3)sc2N2CCOCC2)cc1`, the inhibition in series [1] and in series [5] was 0% in each case. Further, the Activity entry in series [2] is “Non-toxic”.

With `CC(=O)Nc1ccc(-c2cc(-c3nc4ccccc4c(=O)n3-c3ccccc3)sc2N2CCOCC2)cc1`, the inhibition in series [1] amounted to 7%; in series [5] it was 26%. The Activity result in series [2] is recorded as “Non-toxic”.

`Cc1ccc(-n2c(-c3cc(-c4ccncc4)c(N4CCOCC4)s3)nc3ccccc3c2=O)cc1`: the inhibition in series [1] amounted to 26%; in series [5] it was 29%. In addition, the Activity entry in series [2] is “Non-toxic”.

On to `CC(=O)c1ccc(-n2c(-c3cc(-c4ccc(Cl)cc4)c(N4CCOCC4)s3)nc3ccccc3c2=O)cc1`, for which the inhibition in series [1] turned out to be 0%; in series [5] it was 7%. Further, the Activity result in series [2] is reported as “Non-toxic”.

Consider `Cc1ccccc1-n1c(-c2cc(-c3ccc(Cl)cc3)c(N3CCOCC3)s2)nc2ccccc2c1=O`, for which the inhibition was determined as 1% in series [1] and 32% in series [5]. The Activity result in series [2] is “Non-toxic”.

As to `CC(=O)c1ccc(-n2c(-c3cc(-c4ccccc4)c(N4CCOCC4)s3)nc3ccccc3c2=O)cc1`, the inhibition in series [1] stood at 0%; in series [5], 25%. The Activity entry in series [2] is recorded as “Non-toxic”.

`Cc1ccccc1-n1c(-c2cc(-c3ccc(S(C)(=O)=O)cc3)c(N3CCOCC3)s2)nc2ccccc2c1=O`: the inhibition turned out to be 51% in series [1] and 52% in series [5]. Also, the Activity result in series [2] is “Non-toxic”.

For `O=c1c2ccccc2nc(-c2cc(-c3ccc(Cl)cc3)c(N3CCOCC3)s2)n1-c1ccc(Cl)cc1`, the inhibition in series [1] was found to be 0%; in series [5], 14%. Further, in series [2], the Activity entry is “Non-toxic”.

With `CS(=O)(=O)c1ccc(-c2cc(-c3nc4ccccc4c(=O)n3-c3ccc(Cl)cc3)sc2N2CCOCC2)cc1`, the values for the inhibition in series [1] and in series [5] were 0% and 7%, respectively. The Activity entry in series [2] was “Non-toxic”.

Consider `CSc1ccc(-c2cc(-c3nc4ccccc4c(=O)n3-c3ccc(C)cc3)sc2N2CCOCC2)cc1`, for which the inhibition in series [1] came out at 22%; in series [5] it was 16%. The Activity result in series [2] is “Non-toxic”.

`Cc1cccc(-n2c(-c3cc(-c4ccc(Cl)cc4)c(N4CCOCC4)s3)nc3ccccc3c2=O)c1`: the inhibition amounted to 28% in series [1] and 10% in series [5]. Moreover, the Activity entry in series [2] was “Non-toxic”.

On to `CC(=O)Nc1ccc(-c2cc(-c3nc4ccccc4c(=O)n3-c3ccc(C)cc3)sc2N2CCOCC2)cc1`, for which the inhibition in series [1] was 4%; in series [5] it was 35%. The Activity entry in series [2] is “Non-toxic”.

Consider `O=c1c2ccccc2nc(-c2cc(-c3ccccc3)c(N3CCOCC3)s2)n1-c1ccc(Cl)cc1`, for which the inhibition in series [1] was determined as 0%; in series [5] it was 23%. In addition, in series [2], the Activity entry is recorded as “Non-toxic”.

Regarding `Cc1ccc(-n2c(-c3cc(-c4ccc(S(C)(=O)=O)cc4)c(N4CCOCC4)s3)nc3ccccc3c2=O)cc1`, the results for the inhibition in series [1] and in series [5] were 55% and 51%, respectively. The Activity result in series [2] is on record as “Non-toxic”.

With `O=c1c2ccccc2nc(-c2cc(-c3ccncc3)c(N3CCOCC3)s2)n1-c1ccccc1`, the inhibition in series [1] was determined as 30%; in series [5] it was 38%. Also, the Activity result in series [2] is given as “Non-toxic”.

On to `CSc1ccc(-c2cc(-c3nc4ccccc4c(=O)n3-c3cccc(C)c3)sc2N2CCOCC2)cc1`, for which the inhibition turned out to be 11% in series [1] and 14% in series [5]. For the same compound, the Activity entry in series [2] is listed as “Non-toxic”.

Take `COc1ccccc1-n1c(-c2cc(-c3ccccc3)c(N3CCOCC3)s2)nc2ccccc2c1=O`: the inhibition in series [1] and in series [5] was 0% in each case. The Activity result in series [2] was “Non-toxic”.

`CSc1ccc(-c2cc(-c3nc4ccccc4c(=O)n3-c3ccccc3C)sc2N2CCOCC2)cc1`: the inhibition in series [1] was found to be 15%; in series [5], 13%. Further, the Activity result in series [2] was “Non-toxic”.

In the case of `O=c1c2ccccc2nc(-c2cc(-c3ccc(Cl)cc3)c(N3CCOCC3)s2)n1-c1ccccc1`, the inhibition in series [1] and in series [5] was 0% in each case. The Activity entry in series [2] is “Non-toxic”.

Consider `COc1cccc(-n2c(-c3cc(-c4ccc(S(C)(=O)=O)cc4)c(N4CCOCC4)s3)nc3ccccc3c2=O)c1`, for which the inhibition in series [1] came to 20%; in series [5], 0%. Besides, in series [2], the Activity result is listed as “Non-toxic”.

On to `CC(=O)c1ccc(-n2c(-c3cc(-c4ccc(S(C)(=O)=O)cc4)c(N4CCOCC4)s3)nc3ccccc3c2=O)cc1`, for which the inhibition in series [1] turned out to be 46%; in series [5] it was 31%. Besides, the Activity result in series [2] was “Non-toxic”.

For `O=c1c2ccccc2nc(-c2cc(-c3ccccc3)c(N3CCOCC3)s2)n1-c1ccccc1`, the figures for the inhibition in series [1] and in series [5] were 0% and 11%, respectively. Also, the Activity result in series [2] is reported as “Non-toxic”.

As to `CC(=O)Nc1ccc(-c2cc(-c3nc4ccccc4c(=O)n3-c3ccc(Cl)cc3)sc2N2CCOCC2)cc1`, the inhibition in series [1] was 0%; in series [5], 17%. The Activity result in series [2] is “Non-toxic”.

In the case of `CS(=O)(=O)c1ccc(-c2cc(-c3nc4ccccc4c(=O)n3-c3ccccc3)sc2N2CCOCC2)cc1`, the inhibition in series [1] was 9%; in series [5] it was 28%. For the same compound, the Activity result in series [2] was “Non-toxic”.

As for `Cc1ccc(-n2c(-c3cc(-c4ccccc4)c(N4CCOCC4)s3)nc3ccccc3c2=O)cc1`, the inhibition was determined as 0% in series [1] and 17% in series [5]. In addition, in series [2], the Activity entry was “Non-toxic”.

With `Cc1cccc(-n2c(-c3cc(-c4ccc(S(C)(=O)=O)cc4)c(N4CCOCC4)s3)nc3ccccc3c2=O)c1`, the inhibition in series [1] is 20%; in series [5], 48%. For the same compound, the Activity result in series [2] is recorded as “Non-toxic”.

Consider `Cc1ccc(-n2c(-c3cc(-c4ccc(Cl)cc4)c(N4CCOCC4)s3)nc3ccccc3c2=O)cc1`, for which the inhibition in series [1] worked out at 15%; in series [5] it was 27%. Besides, the Activity entry in series [2] was “Non-toxic”.

As for `CC(=O)Nc1ccc(-c2cc(-c3nc4ccccc4c(=O)n3-c3cccc(C)c3)sc2N2CCOCC2)cc1`, the values for the inhibition in series [1] and in series [5] were 35% and 13%, respectively. For the same compound, the Activity result in series [2] is given as “Non-toxic”.
